Experimental data published in the RNAGym collection of RNA variant scans (doi:10.1038/s41586-018-0170-7).

B1: tRNA (parent)
chain: GUUCCGUUGGCGUAAUGGUAACGCGUCUCCCUCCUAAGGAGAAGACUGCGGGUUCGAGUCCCGUACGGAACG

Variants of: B1
Assay: yeast fitness, log relative to wild type (ln ratio); higher = fitter; tRNA-Arg(CCU), competitive growth, 37 C, 1 M NaCl
Procedure, shortened: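 BY4742 cells without the chromosomal tRNA-Arg(CCU) gene carried a combinatorial variant library on a HIS3 centromeric plasmid, from two independent transformations. After 4 generations in SC-HIS at 30 °C, pools spent ~6.5 generations (~26.5 h) in SC-HIS 1M NaCl at 37 °C, giving three outputs per input, and 125 bp paired-end Illumina reads counted the variants. Fitness is the natural log of each genotype's generations over the wild type's, with generations taken as OD-scaled log2 output/input frequency weighted by inverse variance across replicates.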

Variant | yeast fitness (ln)
GCUCCUUUGGCGUAAUGGUAACGCGUUUCCCUCCUAAGGAGAAGACUGCGGGUUCGAGUCCCGUAUGGAGUG [U2C G6U C27U C66U A70G C71U] | -0.57
ACUCCAUUGGCGUAAUGGUAACGCGUUUCCCUCCUAAGGAGAAGACUGCGGGUUCGAGUCCCGUAUGGAGUG [G1A U2C G6A C27U C66U A70G C71U] | -0.0371
GCUCCUUUGGCGUAAUGGUAACGCGUCUCCCUCCUAAGGAGACGAUUGCGGGUUCGAGUCCCGUAAGGGUCG [U2C G6U A43C C46U C66A A69G A70U] | -0.162
GUUCCGUUGGCGUAAUGGUAACGCGUCUCCCUCCUAAGGAGAAGAUUGCGGGUUCGAGUCCCGUAUGGAUCG [C46U C66U A70U] | -0.103
GCUCCAUUGGCGUAAUGGUAACGCGUCUCCCUCCUAAGGAGACGACUGCGGGUUCGAGUCCCGUACGGGGUG [U2C G6A A43C A69G A70G C71U] | -0.153
GUUCCAUUGGCGUAAUGGUAACGCGUUUCCCUCCUAAGGAGACGACUGCGGGUUCGAGUCCCGUAAGGAGCG [G6A C27U A43C C66A A70G] | -0.337
ACUCCGUUGGCGUAAUGGUAACGCGUCUCCCUCCUAAGGAGAAGACUGCGGGUUCGAGUCCCGUAUGGGUCG [G1A U2C C66U A69G A70U] | -0.245
AGUCCAUUGGCGUAAUGGUAACGCGUUUCCCUCCUAAGGAGAAGAUUGCGGGUUCGAGUCCCGUACGGGGCG [G1A U2G G6A C27U C46U A69G A70G] | -0.226
GGUCCAUUGGCGUAAUGGUAACGCGUCUCCCUCCUAAGGAGAAGACUGCGGGUUCGAGUCCCGUAAGGGUCG [U2G G6A C66A A69G A70U] | -0.0595
AGUCCUUUGGCGUAAUGGUAACGCGUCUCCCUCCUAAGGAGACGAUUGCGGGUUCGAGUCCCGUAUGGAGUG [G1A U2G G6U A43C C46U C66U A70G C71U] | -0.418
GCUCCUUUGGCGUAAUGGUAACGCGUUUCCCUCCUAAGGAGAAGACUGCGGGUUCGAGUCCCGUAUGGGUCG [U2C G6U C27U C66U A69G A70U] | -0.378
AUUCCAUUGGCGUAAUGGUAACGCGUUUCCCUCCUAAGGAGACGAUUGCGGGUUCGAGUCCCGUAUGGGAUG [G1A G6A C27U A43C C46U C66U A69G C71U] | -0.499
ACUCCAUUGGCGUAAUGGUAACGCGUUUCCCUCCUAAGGAGACGAUUGCGGGUUCGAGUCCCGUAUGGGUUG [G1A U2C G6A C27U A43C C46U C66U A69G A70U C71U] | -0.555
AUUCCAUUGGCGUAAUGGUAACGCGUUUCCCUCCUAAGGAGACGAUUGCGGGUUCGAGUCCCGUAUGGAGCG [G1A G6A C27U A43C C46U C66U A70G] | -0.27
AUUCCAUUGGCGUAAUGGUAACGCGUUUCCCUCCUAAGGAGAAGACUGCGGGUUCGAGUCCCGUAAGGAUUG [G1A G6A C27U C66A A70U C71U] | -0.292
GUUCCAUUGGCGUAAUGGUAACGCGUCUCCCUCCUAAGGAGAAGACUGCGGGUUCGAGUCCCGUAUGGGGCG [G6A C66U A69G A70G] | -0.0412
GUUCCUUUGGCGUAAUGGUAACGCGUUUCCCUCCUAAGGAGAAGAUUGCGGGUUCGAGUCCCGUACGGGGUG [G6U C27U C46U A69G A70G C71U] | -0.342
AUUCCUUUGGCGUAAUGGUAACGCGUUUCCCUCCUAAGGAGACGAUUGCGGGUUCGAGUCCCGUACGGGUCG [G1A G6U C27U A43C C46U A69G A70U] | -0.347
GUUCCUUUGGCGUAAUGGUAACGCGUCUCCCUCCUAAGGAGAAGAUUGCGGGUUCGAGUCCCGUACGGAUCG [G6U C46U A70U] | -0.161

Variant | yeast fitness (ln)
GGUCCGUUGGCGUAAUGGUAACGCGUUUCCCUCCUAAGGAGAAGACUGCGGGUUCGAGUCCCGUAAGGAUCG [U2G C27U C66A A70U] | -0.0765
GUUCCAUUGGCGUAAUGGUAACGCGUUUCCCUCCUAAGGAGACGAUUGCGGGUUCGAGUCCCGUACGGAUUG [G6A C27U A43C C46U A70U C71U] | -0.239
GUUCCGUUGGCGUAAUGGUAACGCGUCUCCCUCCUAAGGAGAAGACUGCGGGUUCGAGUCCCGUACGGAGUG [A70G C71U] | -0.0739
GGUCCUUUGGCGUAAUGGUAACGCGUCUCCCUCCUAAGGAGAAGACUGCGGGUUCGAGUCCCGUACGGAUUG [U2G G6U A70U C71U] | -0.109
GUUCCGUUGGCGUAAUGGUAACGCGUCUCCCUCCUAAGGAGACGACUGCGGGUUCGAGUCCCGUAUGGAACG [A43C C66U] | -0.178
GCUCCAUUGGCGUAAUGGUAACGCGUUUCCCUCCUAAGGAGAAGACUGCGGGUUCGAGUCCCGUACGGGGCG [U2C G6A C27U A69G A70G] | -0.252
AUUCCAUUGGCGUAAUGGUAACGCGUCUCCCUCCUAAGGAGAAGACUGCGGGUUCGAGUCCCGUACGGAAUG [G1A G6A C71U] | -0.363
AUUCCUUUGGCGUAAUGGUAACGCGUCUCCCUCCUAAGGAGACGAUUGCGGGUUCGAGUCCCGUAAGGAACG [G1A G6U A43C C46U C66A] | -0.278
GGUCCAUUGGCGUAAUGGUAACGCGUUUCCCUCCUAAGGAGAAGAUUGCGGGUUCGAGUCCCGUACGGGUUG [U2G G6A C27U C46U A69G A70U C71U] | -0.368
GGUCCUUUGGCGUAAUGGUAACGCGUCUCCCUCCUAAGGAGAAGAUUGCGGGUUCGAGUCCCGUAAGGGGUG [U2G G6U C46U C66A A69G A70G C71U] | -0.164
AUUCCUUUGGCGUAAUGGUAACGCGUCUCCCUCCUAAGGAGAAGAUUGCGGGUUCGAGUCCCGUAAGGAUCG [G1A G6U C46U C66A A70U] | -0.0534
AUUCCGUUGGCGUAAUGGUAACGCGUUUCCCUCCUAAGGAGAAGACUGCGGGUUCGAGUCCCGUAAGGAUCG [G1A C27U C66A A70U] | -0.132
AUUCCAUUGGCGUAAUGGUAACGCGUCUCCCUCCUAAGGAGAAGAUUGCGGGUUCGAGUCCCGUACGGAGCG [G1A G6A C46U A70G] | -0.0807
ACUCCAUUGGCGUAAUGGUAACGCGUUUCCCUCCUAAGGAGAAGAUUGCGGGUUCGAGUCCCGUAUGGAUUG [G1A U2C G6A C27U C46U C66U A70U C71U] | -0.364
GGUCCUUUGGCGUAAUGGUAACGCGUUUCCCUCCUAAGGAGAAGAUUGCGGGUUCGAGUCCCGUAUGGAUUG [U2G G6U C27U C46U C66U A70U C71U] | -0.312
AGUCCUUUGGCGUAAUGGUAACGCGUCUCCCUCCUAAGGAGAAGAUUGCGGGUUCGAGUCCCGUAUGGGGUG [G1A U2G G6U C46U C66U A69G A70G C71U] | -0.244
AUUCCGUUGGCGUAAUGGUAACGCGUCUCCCUCCUAAGGAGAAGACUGCGGGUUCGAGUCCCGUACGGGAUG [G1A A69G C71U] | -0.0087
GGUCCUUUGGCGUAAUGGUAACGCGUUUCCCUCCUAAGGAGACGACUGCGGGUUCGAGUCCCGUACGGAAUG [U2G G6U C27U A43C C71U] | -0.304
GUUCCUUUGGCGUAAUGGUAACGCGUCUCCCUCCUAAGGAGACGACUGCGGGUUCGAGUCCCGUAAGGAAUG [G6U A43C C66A C71U] | -0.177
